8 molecules from PubChem BioAssay AID588717 (Southern Research Specialized Biocontainment Screening …, 2011) can be followed below.

Test [1] in a line: Vero E6 cell cytotoxicity, dose response, cytotoxicity control for P. falciparum PFM1AAP inhibitor project, M1 aminopeptidase campaign (AID 588717). The settings on record: Vero E6 viability, CellTiter-Glo luminescence, 72 h; at 50 µM (top of the series). A digest of the protocol:
(§1)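 Material: Vero E6 cells | Quantity: 3000 cells/well | Medium: E-MEM plus 10% FBS | Times: 72 h treatment, 37 °C | Detection: ATP-based luminescence with CellTiter-Glo reagent | Measure: % viability vs vehicle, CC50 from curve fit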
On the technique in general: In ATP-based viability assays light output follows the ATP content of the culture.

In test [2] the test system is Vero E6 viability, CellTiter-Glo luminescence, 72 h. Described as above. A digest of the protocol: as §1

Each structure is given as a SMILES string. Inconclusive results are not listed. Active and inactive are the calls of the source.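 Rule for the calls: active = viability below 80% at one or more tested concentrations; inconclusive = replicate runs disagree on the 80% viability cutoff; inactive = viability above 80% at every tested concentration.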

The viability is a read-out of living cells in per cent, often relative to untreated cells. Usually CC50 stands for the concentration giving 50% cytotoxicity.

In the case of `CC[C@H](C)[C@H](NS(=O)(=O)c1ccc(Br)s1)C(=O)O`, the viability in test [1] is 104% (inactive).
As to `COc1ccc(-c2ccc(S(=O)(=O)N3CCC(C(=O)NCc4ccc5c(c4)OCO5)CC3)s2)cc1`, the viability in test [1] is 84.2% (inactive).
Regarding `CC[C@H](C)[C@H](NS(=O)(=O)c1ccc(Br)s1)C(=O)NCc1ccc(C(F)(F)F)cc1`, the CC50 in test [2] is 28.7 µM.
Turning to `CC[C@H](C)[C@H](NS(=O)(=O)c1ccc(Br)s1)C(=O)NCc1ccc(F)cc1`, the viability in test [1] was 97% (inactive).
On the same count and under the same terms, under `COc1cccc(-c2ccc(S(=O)(=O)N3CCC(C(=O)NCc4ccc5c(c4)OCO5)CC3)s2)c1` stands 83.4% (inactive); under `CC[C@H](C)[C@H](NC(=O)c1ccc([N+](=O)[O-])cc1)C(=O)NCc1ccc(C(F)(F)F)cc1`, 92.2% (inactive); under `CC[C@H](C)[C@H](NS(=O)(=O)c1cccs1)C(=O)NCc1ccc(F)cc1`, 95.5% (inactive).
Same read-out and setting: under `CC[C@H](C)[C@H](NC(=O)c1ccc([N+](=O)[O-])cc1)C(=O)NCc1ccccc1` stands 88.9% (inactive).
